As usually defined, the IC50 is the midpoint of a concentration-inhibition curve.

Data set [1] relates to HT-29. As to the kind of experiment: Inhibition of c-myc mRNA expression in human HT-29 cells after 48 hrs by RT-PCR analysis relative to control. Type of data set: functional. The essentials:
(§1)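 HT-29 cells grown to 70–80% confluence and serum-starved 24 h, then treated in DMSO for 48 h. Total RNA extracted, converted to cDNA and PCR-amplified with gene-specific primers. PCR cycles were VEGF 94 °C 30 s/58 °C 1 min/72 °C 1 min 50 s; hTERT 94 °C 1 min/57 °C 1 min/72 °C 1 min 30 s; c-Myc as VEGF. Agarose gel bands quantified by densitometry and normalized to β-actin. DMSO control set to 100%. At least three measurements per case, mean ± SEM, one-sample t-test.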

The subject of data set [2] is HT-29. Kind of data set: Inhibition of TERT mRNA expression in human HT-29 cells after 48 hrs by RT-PCR analysis relative to control. Type of data set: functional. In outline: as §1
Data set [3] can be described thus: Selectivity ratio of IC50 for HEK293 cells to IC50 for human MCF7 cells. The settings on record: HEK293 cells versus MCF7 cells, read-out: Ratio IC50. It is filed as ADME, cell-based.
A short description of data set [4]: Selectivity ratio of IC50 for HEK293 cells to IC50 for human HT-29 cells. It is filed as ADME, cell-based. The note with it: HEK293 cells versus HT-29 cells, read-out: Ratio IC50.
The subject of another data set is HEK293. Kind of data set: Cytotoxicity against HEK293 cells assessed as growth inhibition after 3 days by MTT assay. The settings on record: Homo sapiens, HEK293, 72 h. It is filed as cell-based. The essentials: (§2)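 5 × 10³ cells per well (HT-29, MCF-7 or HEK-293) exposed for 3 days at 37 °C, 5% CO2, humidified. MTT (5 mg/ml in PBS) added for a further 4 h at 37 °C. Formazan dissolved in 0.04 N HCl/2-propanol and read at 550 nm. Run in triplicate. IC50 taken as the concentration giving 50% growth inhibition.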
For orientation: Tetrazolium dyes change colour on reduction, which living cells bring about.

For the next data set, the system named is MCF7. As to the kind of experiment: Cytotoxicity against human MCF7 cells assessed as growth inhibition after 3 days by MTT assay. Type of data set: functional, cell-based. The note with it: MCF7, 72 h. In outline: as §2
In data set [5] the test system is HT-29. As to the kind of experiment: Cytotoxicity against human HT-29 cells assessed as growth inhibition after 3 days by MTT assay. The settings on record: HT-29, 72 h. Type of data set: functional, cell-based. The essentials:
as §2

Data set [6] concerns HT-29. As to the kind of experiment: Antiangiogenic activity in human HT-29 cells assessed as inhibition of VEGF production at < IC50 after 72 hrs by ELISA relative to control; values are per cent of control. A general note: In an ELISA, binding on a coated surface is turned into a signal by an enzyme label.
Data set [7] has as its system HT-29. As to the kind of experiment: Antiangiogenic activity in human HT-29 cells assessed as inhibition of VEGF mRNA expression at < IC50 after 48 hrs by RT-PCR analysis relative to control; values are per cent of control.

Regarding `COCOc1ccccc1/C=C/CCCOc1cc(/C=C\c2cc(OC)c(OC)c(OC)c2)ccc1OC`, the “inhibition (INH)” value in the data set with HT-29 [1] turned out to be 75%; in the data set on HT-29 [2] it was 76%. Moreover, the results for the selectivity ratio in [3] and in data set [4] were 24.1 and 11, respectively. For the same molecule, the IC50 in the data set with HEK293 stood at 106 µM; with MCF7, 4.4 µM; in the data set with HT-29 [5] it was 9.6 µM. Further, the entries for the “level, % of control” value with HT-29 [6] and in the data set with HT-29 [7] were 42% and 80%, respectively.

`COc1ccc(/C=C\c2cc(OC)c(OC)c(OC)c2)cc1OCCC/C=C/c1ccc(Cl)cc1`: the selectivity ratio in [3] worked out at 2.8; in data set [4], 6.2. For the same molecule, the IC50 worked out at 111 µM in the data set with HEK293, 40 µM in the data set on MCF7 and 18 µM with HT-29 [5]. Moreover, in the data set on HT-29 [6], the “level, % of control” value is on record as 60%.

As for `COCOc1cccc(/C=C/CCCOc2cc(/C=C\c3cc(OC)c(OC)c(OC)c3)ccc2OC)c1`, the “inhibition (INH)” value is reported as 72% in the data set on HT-29 [1] and 79% in the data set on HT-29 [2]. Besides, the selectivity ratio in data set [3] is 3.7; in [4], 0.5. The figures for the IC50 in the data set with HEK293, in the data set on MCF7 and in the data set on HT-29 [5] were 30 µM, 8 µM and 59 µM, respectively. In addition, the “level, % of control” value with HT-29 [6] was found to be 51%; in the data set on HT-29 [7], 90%.

`COc1cccc(/C=C/CCCOc2cc(/C=C\c3cc(OC)c(OC)c(OC)c3)ccc2OC)c1`: the “inhibition (INH)” value in the data set with HT-29 [1] is given as 60%; with HT-29 [2] it was 63%. The selectivity ratio in data set [3] turned out to be 1; in data set [4], 1.6. For the same molecule, the concentration for half-maximal inhibition (IC50) in the data set with HEK293 was found to be 39 µM; in the data set on MCF7, 41 µM; in the data set with HT-29 [5] it was 25 µM. The “level, % of control” value in the data set with HT-29 [6] worked out at 38%; in the data set with HT-29 [7], 97%.

`COc1ccc(/C=C\c2cc(OC)c(OC)c(OC)c2)cc1OCc1ccccc1`: the selectivity ratio was 0.3 in [3] and 0.4 in data set [4]. In addition, the IC50 in the data set on HEK293 is 15 µM; with MCF7, 59 µM; in the data set with HT-29 [5] it was 39 µM. Besides, in the data set with HT-29 [6], the “level, % of control” value was determined as 79%.

As to `C/C=C/COc1cc(/C=C\c2cc(OC)c(OC)c(OC)c2)ccc1OC`, the “inhibition (INH)” value in the data set on HT-29 [1] was 92%; in the data set with HT-29 [2] it was 96%. Also, the selectivity ratio in data set [3] is 25; in data set [4], 0.8. Moreover, the half-maximal inhibitory concentration (IC50) in the data set with HEK293 was found to be 135 µM; with MCF7 it was 5.4 µM; with HT-29 [5], 161 µM. Moreover, the “level, % of control” value in the data set on HT-29 [6] was 44%; in the data set with HT-29 [7], 69%.

Regarding `COc1ccc(/C=C/CCCOc2cc(/C=C\c3cc(OC)c(OC)c(OC)c3)ccc2OC)cc1`, the values for the selectivity ratio in [3] and in data set [4] were 5.5 and 1.9, respectively. Besides, the IC50 was 88 µM in the data set with HEK293, 16 µM with MCF7 and 47 µM in the data set on HT-29 [5]. For the same molecule, in the data set with HT-29 [6], the “level, % of control” value is 50%.

As for `COc1ccc(/C=C\c2cc(OC)c(OC)c(OC)c2)cc1OCc1ccc(Br)cc1`, the selectivity ratio was 1.6 in [3] and 0.4 in data set [4]. Further, the half-maximal inhibitory concentration (IC50) in the data set on HEK293 stood at 45 µM; with MCF7, 29 µM; in the data set with HT-29 [5], 108 µM. In addition, the “level, % of control” value in the data set on HT-29 [6] was 99%.

In the case of `COc1ccc(/C=C\c2cc(OC)c(OC)c(OC)c2)cc1OCCC/C=C/c1ccc(Br)cc1`, the figures for the “inhibition (INH)” value with HT-29 [1] and in the data set on HT-29 [2] were 35% and 39%, respectively. Further, the figures for the selectivity ratio in [3] and in [4] were 1.5 and 5, respectively. Further, the IC50 was found to be 55 µM in the data set with HEK293, 37 µM with MCF7 and 11 µM in the data set on HT-29 [5]. The “level, % of control” value is listed as 48% with HT-29 [6] and 73% in the data set with HT-29 [7].

For `C=CCOc1cc(/C=C\c2cc(OC)c(OC)c(OC)c2)ccc1OC`, the selectivity ratio is 3.6 in data set [3] and 1.5 in data set [4]. The IC50 in the data set with HEK293 was 43.5 µM; in the data set on MCF7 it was 12 µM; in the data set on HT-29 [5], 29 µM. Besides, the “level, % of control” value in the data set with HT-29 [6] is recorded as 51%.

On to `COc1ccc(/C=C\c2cc(OC)c(OC)c(OC)c2)cc1O` [COMBRETASTATIN A4], for which the entries for the “inhibition (INH)” value with HT-29 [1] and in the data set on HT-29 [2] were 99% and 74%, respectively. The selectivity ratio in data set [3] came out at 25; in data set [4], 5.9. For the same molecule, the values for the IC50 in the data set with HEK293, with MCF7 and in the data set with HT-29 [5] were 25 µM, 1 µM and 4.2 µM, respectively. Further, the “level, % of control” value in the data set with HT-29 [6] was 47%; with HT-29 [7], 91%.

Regarding `COCOc1ccc(/C=C/CCCOc2cc(/C=C\c3cc(OC)c(OC)c(OC)c3)ccc2OC)cc1`, the “inhibition (INH)” value is given as 58% in the data set on HT-29 [1] and 60% in the data set on HT-29 [2]. Besides, the selectivity ratio in data set [3] was determined as 0.6; in data set [4], 3.6. The figures for the concentration for half-maximal inhibition (IC50) in the data set on HEK293, with MCF7 and with HT-29 [5] were 25 µM, 42 µM and 7 µM, respectively. Moreover, the entries for the “level, % of control” value in the data set on HT-29 [6] and in the data set with HT-29 [7] were 51% and 66%, respectively.

Turning to `COc1ccc(COc2cc(/C=C\c3cc(OC)c(OC)c(OC)c3)ccc2OC)cc1`, the selectivity ratio was 1.3 in data set [3] and 1.4 in [4]. Further, the results for the 50% inhibitory concentration (IC50) in the data set with HEK293, in the data set with MCF7 and with HT-29 [5] were 64 µM, 48 µM and 47 µM, respectively. The “level, % of control” value in the data set with HT-29 [6] came to 57%.

Regarding `COc1ccc(/C=C\c2cc(OC)c(OC)c(OC)c2)cc1OCCC/C=C/c1ccc(F)cc1`, the figures for the selectivity ratio in [3] and in [4] were 7.2 and 1.2, respectively. Further, the results for the half-maximal inhibitory concentration (IC50) in the data set with HEK293, with MCF7 and in the data set with HT-29 [5] were 115 µM, 16 µM and 98 µM, respectively. For the same molecule, in the data set on HT-29 [6], the “level, % of control” value is recorded as 57%.

Consider `COc1ccccc1/C=C/CCCOc1cc(/C=C\c2cc(OC)c(OC)c(OC)c2)ccc1OC`, for which the selectivity ratio in [3] is greater than 19; in data set [4] it was greater than 4.6. Besides, the IC50 in the data set on HEK293 was greater than 400 µM; with MCF7, 21 µM; with HT-29 [5], 86 µM. Besides, the “level, % of control” value in the data set on HT-29 [6] is 52%.

(Values after ChEMBL document CHEMBL3091460, “Synthesis of combretastatin A-4 O-alkyl derivatives and evaluation of their cytotoxic, antiangiogenic and antitelomerase activity” (Bioorg Med Chem, 2013).)
